Laboratory results: ChEMBL document CHEMBL3600351, “Exploiting translational stalling peptides in an effort to extend azithromycin interaction within the prokaryotic ribosome nascent peptide exit tunnel” (Bioorg Med Chem, 2015)
Values after ≈ are worked out from the molar mass of the structure shown. Active and inactive are the calls of the source. The rule behind the calls is not given here.

Columns and labels:
[1] = test system: Staphylococcus aureus; assay: Antibacterial activity against Staphylococcus aureus ATCC 29213 assessed as inhibition of bacterial growth after 18 hrs in presence of 50% bovine serum by liquid microdilution method; assay type: functional; details: ATCC 29213, 18 h
Method in brief: (§1)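 S. aureus ATCC 29213 overnight culture (37 °C) diluted 1:1000 in 50% bovine serum/broth and run by liquid microdilution. Growth was taken from OD600 change over 18 h at 37 °C to give MIC50, in triplicate against a vehicle control. The enhancement ratio is MIC50 without serum divided by MIC50 with serum.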

[2] = test system: Escherichia coli; assay: Antibacterial activity against Escherichia coli ATCC 27856 assessed as inhibition of bacterial growth after 18 hrs by liquid microdilution method; assay type: functional
Method in brief: (§2)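 Liquid microdilution. Overnight 37 °C cultures, E. coli ATCC 27856 in LB and S. aureus ATCC 29213 in TSB, diluted 1:1000 in the same medium and exposed to compound. Growth was taken from OD600 before and after 18 h at 37 °C. MIC50 is the read-out. Triplicate, normalized to an internal vehicle control.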

[3] = Inhibition of ribosome nascent peptide exit tunnel in Escherichia coli S30 extract assessed as inhibition of prokaryotic translation in presence of amino acids incubated for 20 mins by luciferase reporter gene assay
Method in brief: (§3)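 E. coli S30 cell-free extract with all amino acids, preincubated with compound for 20 min at room temperature. Luciferase control template added, translation run 60 min at 37 °C, then stopped by 5 min on ice. Luminescence was read after luciferin addition. IC50 from nonlinear fit, triplicate, normalized to vehicle control.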

[4] = test system: Staphylococcus aureus; assay: Antibacterial activity against Staphylococcus aureus ATCC 29213 assessed as inhibition of bacterial growth after 18 hrs by liquid microdilution method; assay type: functional; details: ATCC 29213, 18 h; method in brief: as §2
[5] = test system: Staphylococcus aureus; assay: Ratio of MIC50 for Staphylococcus aureus ATCC 29213 in absence of 50% bovine serum to MIC50 for Staphylococcus aureus ATCC29213 in presence of 50% bovine serum; assay type: functional; method in brief: as §1
[6] = Binding affinity to ribosome nascent peptide exit tunnel in rabbit reticulocyte extract assessed as inhibition of eukaryotic translation in presence of amino acids incubated for 20 mins by luciferase reporter gene assay; parameters: species or system Oryctolagus cuniculus
Method in brief: as §3, with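 “Nuclease-treated rabbit reticulocyte lysate” for “E. coli S30 cell-free extract”, “90” for “60”, “30” for “37”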

[7] = test system: Staphylococcus aureus; assay: Antibacterial activity against Erm+ methicillin-resistant Staphylococcus aureus ATCC 33591 assessed as inhibition of bacterial growth after 18 hrs by liquid microdilution method; assay type: functional
Method in brief: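 MRSA grown overnight at 37 °C in Nutrient broth, diluted 1:1000 in the same medium, then plated with the compounds. Growth was judged by comparing OD600 before and after 18 h at 37 °C. MIC50 was taken by liquid microdilution. Vancomycin was the positive control. Each compound was run in triplicate and standardized against an internal vehicle control.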

| Structure (SMILES) | MIC50 [1] [µg/mL] | MIC50 ([2]; ATCC 27856, 18 h) [µg/mL] | IC50 [3] [nM] | MIC50 [4] [µg/mL] | Ratio [5] | IC50 [6] [nM] | MIC50 [7] | MIC50 [2] |
| --- | --- | --- | --- | --- | --- | --- | --- | --- |
| CC[C@H]1OC(=O)[C@H](C)[C@@H](O[C@H]2C[C@@](C)(OC)[C@@H](O)[C@H](C)O2)[C@H](C)[C@@H](O[C@@H]2O[C@H](C)C[C@H](N(C)C)[C@H]2O)[C@](C)(O)C[C@@H](C)CN(Cc2ccc(-c3cn(CCn4ccc5ccccc54)nn3)cc2)[C@H](C)[C@@H](O)[C@]1(C)O | 0.63 | 64 (≈ 61.8 µM) | 197 | 1.56 (≈ 1.51 µM) | 2.5 | > 250000 | inactive |  |
| CC[C@H]1OC(=O)[C@H](C)[C@@H](O[C@H]2C[C@@](C)(OC)[C@@H](O)[C@H](C)O2)[C@H](C)[C@@H](O[C@@H]2O[C@H](C)C[C@H](N(C)C)[C@H]2O)[C@](C)(O)C[C@@H](C)CN(CCCCc2cn(CCn3ccc4cc(Cl)ccc43)nn2)[C@H](C)[C@@H](O)[C@]1(C)O | 0.16 | 64 (≈ 61.8 µM) | 490 | 0.78 (≈ 0.753 µM) | 5 | > 250000 | inactive |  |
| CC[C@H]1OC(=O)[C@H](C)[C@@H](O[C@H]2C[C@@](C)(OC)[C@@H](O)[C@H](C)O2)[C@H](C)[C@@H](O[C@@H]2O[C@H](C)C[C@H](N(C)C)[C@H]2O)[C@](C)(O)C[C@@H](C)CN(CCCCc2cn(CCN3CCc4ccccc43)nn2)[C@H](C)[C@@H](O)[C@]1(C)O | 0.16 | 4 (≈ 3.99 µM) | 147 | 1.56 (≈ 1.55 µM) | 10 | > 250000 | inactive |  |
| CC[C@H]1OC(=O)[C@H](C)[C@@H](O[C@H]2C[C@@](C)(OC)[C@@H](O)[C@H](C)O2)[C@H](C)[C@@H](O[C@@H]2O[C@H](C)C[C@H](N(C)C)[C@H]2O)[C@](C)(O)C[C@@H](C)CN(Cc2ccc(-c3cn(CCn4ccc5cc(F)ccc54)nn3)cc2)[C@H](C)[C@@H](O)[C@]1(C)O | 0.78 | 64 (≈ 60.8 µM) | 463 | 1.56 (≈ 1.48 µM) | 2 | > 250000 | inactive |  |
| CC[C@H]1OC(=O)[C@H](C)[C@@H](O[C@H]2C[C@@](C)(OC)[C@@H](O)[C@H](C)O2)[C@H](C)[C@@H](O[C@@H]2O[C@H](C)C[C@H](N(C)C)[C@H]2O)[C@](C)(O)C[C@@H](C)CN(CCCCc2cn(CCn3ccc4cc(OC)ccc43)nn2)[C@H](C)[C@@H](O)[C@]1(C)O | 0.16 | 16 (≈ 15.5 µM) | 238 | 1.56 (≈ 1.51 µM) | 10 | > 250000 | inactive |  |
| CC[C@H]1OC(=O)[C@H](C)[C@@H](O[C@H]2C[C@@](C)(OC)[C@@H](O)[C@H](C)O2)[C@H](C)[C@@H](O[C@@H]2O[C@H](C)C[C@H](N(C)C)[C@H]2O)[C@](C)(O)C[C@@H](C)CN(Cc2ccc(-c3cn(CCc4cn(C)c5ccccc45)nn3)cc2)[C@H](C)[C@@H](O)[C@]1(C)O | 1.56 | 128 (≈ 122 µM) | 641 | 6.25 (≈ 5.96 µM) | 4 | > 250000 | inactive |  |
| CC[C@H]1OC(=O)[C@H](C)[C@@H](O[C@H]2C[C@@](C)(OC)[C@@H](O)[C@H](C)O2)[C@H](C)[C@@H](O[C@@H]2O[C@H](C)C[C@H](N(C)C)[C@H]2O)[C@](C)(O)C[C@@H](C)CN(Cc2ccc(-c3cn(CCc4c[nH]c5ccc(Cl)cc45)nn3)cc2)[C@H](C)[C@@H](O)[C@]1(C)O | 1.56 |  | 586 | 1.56 (≈ 1.46 µM) | 1 | > 250000 | inactive | inactive |
| O=C(N[C@H](CO)[C@H](O)c1ccc([N+](=O)[O-])cc1)C(Cl)Cl [CHLORAMPHENICOL] |  | 4 (≈ 12.4 µM) |  |  |  |  |  |  |
| CC[C@H]1OC(=O)[C@H](C)[C@@H](O[C@H]2C[C@@](C)(OC)[C@@H](O)[C@H](C)O2)[C@H](C)[C@@H](O[C@@H]2O[C@H](C)C[C@H](N(C)C)[C@H]2O)[C@](C)(O)C[C@@H](C)CN(Cc2ccc(-c3cn(CCN4CCc5ccccc54)nn3)cc2)[C@H](C)[C@@H](O)[C@]1(C)O | 0.78 | 64 (≈ 61.7 µM) | 555 | 1.56 (≈ 1.5 µM) | 2 | > 250000 | inactive |  |
